In ChEMBL document CHEMBL1148164, “Cytotoxicity of artemisinin-related endoperoxides to Ehrlich ascites tumor cells” (J Nat Prod, 1993):

Key:
[1] = Cytotoxicity against mouse EAC after 3 days by MTT assay; type: functional, cell-based; conditions: Ehrlich, 72 h
In short: (§1)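 Exponentially growing EAT cells (>95% trypan-blue viable; RPMI 1640, 10% heat-inactivated FCS) at 400 cells/well were exposed to compounds for 2 h at 37°, 5% CO2 (final DMSO 0.25%). Cells were washed 3×, then grown 3 days. MTT (5 mg/ml in PBS) was added for 3 h 45 min, formazan was dissolved in DMSO, and A520 was read. Survival is relative to untreated, medium-blank corrected. Three separate experiments.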

[2] = Cell cycle arrest in mouse EAC assessed as accumulation at S phase by FACS analysis; type: functional, cell-based; set-up: concentration or dose not given beside the values; conditions: Ehrlich
[3] = Cytotoxicity against mouse EAC at >125 uM after 3 days by MTT assay; type: functional, Ehrlich; in short: as §1
[4] = Cytotoxicity against mouse EAC at >500 uM after 3 days by MTT assay; type: functional, Ehrlich; in short: as §1
[5] = Cytotoxicity against mouse EAC at >175 uM after 3 days by MTT assay; type: functional, Ehrlich; in short: as §1
[6] = Cytotoxicity against mouse EAC at >50 uM after 3 days by MTT assay; type: functional, Ehrlich
In short: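 EAT cells grown in suspension in RPMI 1640 with 10% heat-inactivated FCS, streptomycin and penicillin, 37°, 5% CO2; exponential cells, viability >95%. 400 cells/well exposed 2 h at 37° (final DMSO 0.25%), washed 3×, regrown 3 days. MTT 3 h 45 min, formazan in DMSO, A520; survival versus untreated controls. Triplicate separate experiments, mean ± SD.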

SMILES	IC50 [1]	IC80 [1]	Activity [2]	Activity [3]	Activity [4]	Activity [5]	Activity [6]
C[C@@H]1CC[C@@H]2[C@]34OO[C@](C)(CC[C@@H]13)O[C@H]4OC(=O)[C@]2(C)O	48.7 µM	125 µM	–	–	–	–	–
C[C@H]1[C@@H](OCc2ccc(C(=O)O)cc2)O[C@@H]2O[C@]3(C)CC[C@H]4[C@H](C)CC[C@@H]1[C@@]24OO3 [SODIUMARTELINATE]	12.2 µM	47.9 µM	63%	–	–	–	–
C[C@@H]1CC[C@H]2[C@@H](C)C(=O)O[C@@H]3O[C@@]4(C)CC[C@@H]1[C@]32OO4 [ARTEMISININ]	29.8 µM	346 µM	63%	–	–	–	–
C[C@@H]1CC[C@@H]2[C@]34OO[C@@](C)(CC[C@@H]13)O[C@H]4OC(=O)[C@@]2(C)O	> 125 µM	> 125 µM	–	98.8%	–	–	–
CCO[C@H]1O[C@@H]2O[C@@]3(C)CC[C@H]4[C@H](C)CC[C@@H]([C@H]1C)[C@@]24OO3 [ARTEMOTIL]	13.1 µM	212 µM	63%	–	–	–	–
CC(=O)[C@@H]1CC[C@@H](C)[C@@H]2CC[C@@]3(C)OO[C@@]12[C@H](OC=O)O3	91 µM	156 µM	–	–	–	–	–
CO[C@H]1O[C@@H]2O[C@@]3(C)CC[C@H]4[C@H](C)CC[C@@H]([C@H]1C)[C@@]24OO3 [ARTEMETHER]	14.3 µM	> 125 µM	63%	26.7%	–	–	–
CC(C)C12C=CC(C)(CC1)OO2 (stereo not drawn) [ASCARIDOLE]	> 500 µM	> 500 µM	–	–	74.8%	–	–
C=C1[C@@H](OOCC)O[C@@H]2O[C@]3(C)CC[C@H]4[C@H](C)CC[C@@H]1[C@@]24OO3 [ETHYLPEROXYARTEMISITENE]	11.5 µM	38.3 µM	–	–	–	–	–
CC(=O)[C@@H]1CC[C@@H](C)[C@@H]2CC[C@@]3(C)OO[C@@]12C(=O)O3	> 175 µM	> 175 µM	–	–	–	98.1%	–
C[C@H]1[C@H](O[C@@H]2O[C@@H]3O[C@@]4(C)CC[C@H]5[C@H](C)CC[C@@H]([C@H]2C)[C@@]35OO4)O[C@@H]2O[C@@]3(C)CC[C@H]4[C@H](C)CC[C@@H]1[C@@]24OO3	1.4 µM	2.4 µM	–	–	–	–	–
C=C1C(=O)O[C@@H]2O[C@@]3(C)CC[C@H]4[C@H](C)CC[C@@H]1[C@@]24OO3 [ARTEMISITENE]	6.8 µM	16 µM	–	–	–	–	–
C[C@@H]1[C@H](OCc2ccc(C(=O)O)cc2)O[C@@H]2O[C@@]3(C)CC[C@@H]4[C@@H](C)CC[C@@H]1[C@]24OO3 [ARTELINIC ACID]	16.1 µM	103 µM	63%	–	–	–	–
C=C1C(=O)O[C@@H]2/C=C(\C)CC/C=C(/C)C[C@@H](OC(=O)/C(=C/CO)CO)[C@@H]12 [EUPATORIOPICRIN]	5.7 µM	13.4 µM	–	–	–	–	–
COc1cccc2c1C(=O)c1c(O)c3c(c(O)c1C2=O)C[C@@](O)(C(=O)CO)C[C@@H]3O[C@H]1C[C@H](N)[C@H](O)[C@H](C)O1 [DOXORUBICIN]	0.35 µM	1 µM	–	–	–	–	–
C=C(C(=O)O)[C@@H]1CC[C@@H](C)[C@@H]2CCC(C)=C[C@@H]21 [ARTEMISINIC ACID]	> 175 µM	> 175 µM	–	–	–	100%	–
C=C1[C@@H](OO)O[C@@H]2O[C@]3(C)CC[C@H]4[C@H](C)CC[C@@H]1[C@@]24OO3 [HYDROPEROXYARTEMISITENE]	37.8 µM	59.2 µM	–	–	–	–	–
C=C1C(=O)O[C@@]23[C@H]1CC[C@@H](C)[C@@H]2CC[C@@]1(C)O[C@@H]31 [ARTEANNUIN B]	47 µM	> 50 µM	–	–	–	–	44.8%
CC1=CO[C@@H]2O[C@]3(C)CC[C@H]4[C@H](C)CC[C@@H]1[C@@]24OO3 [ANHYDRODIHYDROARTEMISININ]	29.2 µM	207 µM	–	–	–	–	–
C[C@H]1[C@H](OC(=O)CCC(=O)O)O[C@@H]2O[C@@]3(C)CC[C@H]4[C@H](C)CC[C@@H]1[C@@]24OO3 [SODIUM ARESUNATE]	19.9 µM	53.6 µM	–	–	–	–	–
C[C@H]1[C@@H](O)O[C@@H]2O[C@@]3(C)CC[C@H]4[C@H](C)CC[C@@H]1[C@@]24OO3 [ARTENIMOL]	83.4 µM	233 µM	–	–	–	–	–
